The experiment concerns Human alphaherpesvirus 3. Nature of the experiment: inhibitory concentration against Varicella zoster virus. The class given is functional, organism-based. Put shortly:
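Compounds serially diluted and tested in duplicate against VZV. IC50 obtained by curve fitting with a sigmoidal Hill slope (0–100) model. The rest of the assay procedure follows earlier published work and is not given here.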

The source of these data is ChEMBL document CHEMBL1137146, “Thiourea inhibitors of herpesviruses. Part 3: Inhibitors of varicella zoster virus” (Bioorg Med Chem Lett, 2004).

In turn, `CC(/N=C(\S)Nc1ccc(NC(=O)c2ccccc2F)c(C#N)c1)c1cc2ccccc2o1` (stereo not drawn) had a half-inhibitory concentration (IC50) (Human alphaherpesvirus 3) of 110 nM.

The compound `CC(/N=C(\S)Nc1ccc(NC(=O)c2ccccc2F)cc1)c1ccc(F)cc1` (stereo not drawn) registered a half-inhibitory concentration (IC50) (Human alphaherpesvirus 3) of 600 nM. Consider `CC(/N=C(\S)Nc1cc(Br)c(NC(=O)c2ccccc2F)c(Br)c1)c1ccc(F)cc1` (stereo not drawn), for which it took 70 nM to reach half-maximal inhibition (Human alphaherpesvirus 3) (IC50). In turn, `CC(NC(=O)Nc1ccc(NC(=O)c2ccccc2F)c(C#N)c1)c1ccc(F)cc1` (stereo not drawn) yielded an IC50 (Human alphaherpesvirus 3) of 30 nM. `CC(/N=C(\S)Nc1ccc(NC(=O)c2ccccc2F)c(C#N)c1)c1ccc(F)cc1` (stereo not drawn) gave a concentration for half-maximal inhibition (IC50) (Human alphaherpesvirus 3) of 110 nM. Where the note is “Human alphaherpesvirus 3”, `CC(/N=C(\S)Nc1ccc(NC(=O)c2cc3ccccc3cn2)cc1)c1ccc(F)cc1` (stereo not drawn) gave an IC50 of 180 nM. The same measure, in the same setting: the value for `CC(NC(=O)Nc1ccc(NC(=O)c2ccccc2F)c(C#N)c1)c1cc2ccccc2o1` (stereo not drawn) was 110 nM; that for `CC(/N=C(\S)Nc1ccc(NC(=O)c2ccccc2F)cc1)c1ccc(Cl)cc1` (stereo not drawn) was 210 nM. Compound `CC(/N=C(\S)Nc1ccc(NC(=O)c2ccc3ccccc3n2)cc1)c1ccc(F)cc1` (stereo not drawn) came in with a half-inhibitory concentration (IC50) (Human alphaherpesvirus 3) of 90 nM.

In the case of `COc1cc(NC(=O)c2ccccc2F)ccc1/N=C(\S)NC(C)c1ccc(F)cc1` (stereo not drawn), the IC50 (Human alphaherpesvirus 3) was 1540 nM. Regarding `Cc1cc(N/C(S)=N/C(C)c2ccc(F)cc2)ccc1NC(=O)c1ccccc1F` (stereo not drawn), the midpoint of inhibition (Human alphaherpesvirus 3), the IC50, lay at 120 nM. As for `Cc1cc(NC(=O)c2ccccc2F)ccc1N/C(S)=N/C(C)c1ccc(F)cc1` (stereo not drawn), half-maximal inhibition (Human alphaherpesvirus 3) (IC50) required 990 nM. On the same count and under the same terms, the result for `CC(/N=C(\S)Nc1ccc(NC(=O)c2ccccc2F)cc1Cl)c1ccc(F)cc1` (stereo not drawn) reads 1370 nM; that for `CC(/N=C(\S)Nc1ccc(NC(=O)c2ccccc2F)cc1)c1c[nH]c2ccccc12` (stereo not drawn), 9480 nM; that for `CC(C)(/N=C(\S)Nc1ccc(NC(=O)c2ccccc2F)cc1)c1ccccc1`, 9700 nM. For the compound `CC(NC(=S)Nc1ccc(NC(=O)c2ccccc2F)cc1)c1ccccc1` (stereo not drawn), the IC50 (Human alphaherpesvirus 3) amounted to 1300 nM. Same read-out and setting: the result for `CC(/N=C(\S)Nc1ccc(NC(=O)c2ccccc2F)cc1)c1cc2ccccc2o1` (stereo not drawn) reads 180 nM; that for `CC(/N=C(\S)Nc1ccc(-c2cc(-c3ccnc4ccccc34)no2)cc1)c1ccc(F)cc1` (stereo not drawn), 190 nM; that for `CC(/N=C(\S)Nc1ccc(NC(=O)c2ccccc2F)cc1)c1ccc2ccccc2c1` (stereo not drawn), 4510 nM. On the same count and under the same terms, the value for `O=C(Nc1ccc(N/C(S)=N/Cc2ccccc2)cc1)c1ccccc1F` was more than 26300 nM; that for `CCC(/N=C(\S)Nc1ccc(NC(=O)c2ccccc2F)cc1)c1ccc(F)cc1` (stereo not drawn) was more than 17600 nM; that for `CCOc1cc(N/C(S)=N/C(C)c2ccc(F)cc2)ccc1NC(=O)c1ccccc1F` (stereo not drawn) was 570 nM. `CC(/N=C(\S)Nc1ccc(-c2cc(Cc3ccccc3)no2)cc1)c1ccc(F)cc1` (stereo not drawn) gave a half-inhibitory concentration (IC50) (Human alphaherpesvirus 3) of 190 nM. Compound `CC(/N=C(\S)Nc1ccc(NC(=O)c2ccccc2F)c(C(F)(F)F)c1)c1ccc(F)cc1` (stereo not drawn) registered a half-maximal inhibitory concentration (IC50) (Human alphaherpesvirus 3) of 60 nM.

For the compound `CC(NC(=S)Nc1ccc(NC(=O)c2ccccc2F)cc1)c1ccc(Br)cc1` (stereo not drawn), the IC50 (Human alphaherpesvirus 3) was found to be 420 nM. The same measure, in the same setting: the value for `COc1cc(N/C(S)=N/C(C)c2ccc(F)cc2)ccc1NC(=O)c1ccccc1F` (stereo not drawn) was 90 nM. As for `CC(/N=C(\S)Nc1ccc(NC(=O)c2ccccc2F)cc1)c1ccc(C#N)cc1` (stereo not drawn), for the setting “Human alphaherpesvirus 3”, the IC50 is 960 nM. Same read-out and setting: the value for `COc1ccccc1C(=O)Nc1ccc(N/C(S)=N/C(C)c2ccc(F)cc2)cc1` (stereo not drawn) was 190 nM; that for `CC(/N=C(\S)Nc1ccc(NC(=O)c2ccccc2F)cc1)c1csc2ccccc12` (stereo not drawn) was 3560 nM. Compound `C[C@@H](NC(=S)Nc1ccc(NC(=O)c2ccccc2F)cc1)c1ccccc1` (stereo in doubt; 9) displayed an IC50 of 700 nM. Still for that read-out and setting: the result for `C[C@@H](NC(=S)Nc1ccc(NC(=O)c2ccccc2F)cc1)c1ccccc1` (stereo in doubt; 10) reads more than 19100 nM; that for `C[C@@H](NC(=S)Nc1ccc(NC(=O)c2ccccc2F)cc1)c1ccc(Br)cc1` (stereo in doubt; 11), 130 nM.

`C[C@@H](NC(=S)Nc1ccc(NC(=O)c2ccccc2F)cc1)c1ccc(Br)cc1` (stereo in doubt; 12) returned a half-maximal inhibitory concentration (IC50) of 49100 nM.
